Columns and labels:
[1] = molecular target: Glutamate receptor ionotropic, NMDA 1 (Rattus norvegicus, UniProt P35439); assay: Displacement of [3H]-5-7 dichlorokynurenic acid ([3H]- DCKA) from N-methyl-D-aspartate glutamate receptor glycine site of rat brain membrane homogenate; format: tissue-based
How it was run: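 Rat brain membranes kept at -80 °C, thawed, washed in HEPES-KOH 50 mM pH 7.5. About 0.1 mg protein incubated 30 min at 4 °C with 20 nM [3H]-DCKA and increasing probe; nonspecific binding with 1 mM glycine. Filtration, then scintillation counting. Logistic fit; Ki by Cheng-Prusoff (KD 35 nM). Mean (SE) of ≥3 experiments.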

[2] = molecular target: Glutamate NMDA receptor; Grin1/Grin2b (Rattus norvegicus, UniProt P35439+Q00960); assay: Antagonistic activity for suppression of membrane current response elicited by fixed concentration of glycine and glutamate in Xenopus oocyte expressing N-methyl-D-aspartate glutamate receptor 1/2B; format: functional
Glutamate NMDA receptor; Grin1/Grin2b, sequence (Q00960 whole entry, other chains not shown, the tested form may be a part): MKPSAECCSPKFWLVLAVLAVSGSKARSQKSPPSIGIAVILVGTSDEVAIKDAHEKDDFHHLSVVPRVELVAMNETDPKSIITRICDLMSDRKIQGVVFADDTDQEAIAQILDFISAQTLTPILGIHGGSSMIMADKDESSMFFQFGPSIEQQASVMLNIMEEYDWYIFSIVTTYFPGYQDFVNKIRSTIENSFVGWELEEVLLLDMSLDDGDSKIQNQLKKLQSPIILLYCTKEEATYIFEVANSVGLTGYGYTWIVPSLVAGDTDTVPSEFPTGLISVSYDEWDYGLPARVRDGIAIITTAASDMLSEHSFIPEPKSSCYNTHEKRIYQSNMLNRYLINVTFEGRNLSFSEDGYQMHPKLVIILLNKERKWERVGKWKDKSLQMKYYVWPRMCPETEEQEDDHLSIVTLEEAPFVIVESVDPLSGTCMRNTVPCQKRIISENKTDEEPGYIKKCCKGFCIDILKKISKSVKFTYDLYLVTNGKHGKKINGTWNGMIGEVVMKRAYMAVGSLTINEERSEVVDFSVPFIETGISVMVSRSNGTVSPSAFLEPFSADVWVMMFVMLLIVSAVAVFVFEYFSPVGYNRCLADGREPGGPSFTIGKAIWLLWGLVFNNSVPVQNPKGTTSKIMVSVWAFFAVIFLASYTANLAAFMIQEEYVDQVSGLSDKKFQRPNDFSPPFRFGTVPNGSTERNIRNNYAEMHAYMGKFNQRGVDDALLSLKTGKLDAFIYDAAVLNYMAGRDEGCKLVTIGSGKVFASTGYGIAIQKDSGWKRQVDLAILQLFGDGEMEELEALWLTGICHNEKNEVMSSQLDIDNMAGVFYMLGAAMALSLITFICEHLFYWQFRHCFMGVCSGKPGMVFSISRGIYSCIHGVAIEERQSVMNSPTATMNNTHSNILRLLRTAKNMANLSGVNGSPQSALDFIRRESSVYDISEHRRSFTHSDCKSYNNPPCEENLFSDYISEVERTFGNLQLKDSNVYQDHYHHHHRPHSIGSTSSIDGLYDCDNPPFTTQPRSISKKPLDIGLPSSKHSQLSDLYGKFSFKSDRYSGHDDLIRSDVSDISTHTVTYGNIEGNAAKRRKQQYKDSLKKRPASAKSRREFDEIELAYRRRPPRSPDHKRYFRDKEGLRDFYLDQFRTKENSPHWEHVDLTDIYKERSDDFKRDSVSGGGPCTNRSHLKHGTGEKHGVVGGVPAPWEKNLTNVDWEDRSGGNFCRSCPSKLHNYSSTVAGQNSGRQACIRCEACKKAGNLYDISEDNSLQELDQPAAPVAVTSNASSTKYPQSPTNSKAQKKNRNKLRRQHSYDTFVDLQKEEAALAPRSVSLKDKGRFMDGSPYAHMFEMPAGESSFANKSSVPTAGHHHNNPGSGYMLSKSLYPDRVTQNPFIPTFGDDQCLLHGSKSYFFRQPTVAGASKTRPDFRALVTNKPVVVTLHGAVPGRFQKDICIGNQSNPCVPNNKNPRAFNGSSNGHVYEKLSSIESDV
How it was run: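 Xenopus oocytes expressing cloned NR1A/NR2B, superfused with frog's Ringer (10 mM HEPES, 115 mM NaCl, 0.9 mM CaCl2, 1 mM KCl, pH 7.2) containing 1 μM glycine plus 100 μM glutamate, with increasing antagonist. Washes of 4–6 min between stimulations. IC50 from five-point concentration-inhibition curves, sigmoidal fit, assuming competitive inhibition. Mean (SE) of ≥3 experiments.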

`O=C(CCl)Nc1c(-c2cccc(Oc3ccccc3)c2)c(=O)[nH]c2cc(Cl)ccc12` was tested, and the Ki [1] was 216 nM and the IC50 [2] was greater than 100000 nM.

`O=C(Oc1c(-c2cccc(Oc3ccccc3)c2)c(=O)[nH]c2cc(Cl)ccc12)c1ccc(S(=O)(=O)F)cc1` was tested, and the Ki [1] was 24.2 nM and the IC50 [2] was 2410 nM.

Molecule `O=C(CCl)Nc1ccc2c(O)c(-c3cccc(Oc4ccccc4)c3)c(=O)[nH]c2c1` has a Ki [1] of 278 nM and an IC50 [2] of 38000 nM.

With `O=C(CCl)Nc1cccc(-c2c(O)c3ccc(Cl)cc3[nH]c2=O)c1` the Ki [1] was 42 nM and the IC50 [2] was 155 nM.

`O=C(CCl)Nc1cccc(Oc2cccc(-c3c(O)nc4cc(Cl)ccc4c3O)c2)c1` was tested, and the Ki [1] was 13.8 nM and the IC50 [2] was 39 nM.

`N#[N+]c1ccc2c(O)c(-c3cccc(Oc4ccccc4)c3)c(O)nc2c1` gave a Ki [1] greater than 1000 nM.

Work on `O=c1[nH]c2cc(Cl)ccc2c(O)c1-c1cccc(N=C=S)c1` yielded a Ki [1] of 47.6 nM and an IC50 [2] of 200 nM.

Work on `O=C(CCl)Nc1ccccc1Oc1cccc(-c2c(O)nc3cc(Cl)ccc3c2O)c1` yielded a Ki [1] of 7.1 nM and an IC50 [2] of 24 nM.

In the case of `O=C(CCl)Nc1ccc2c(OC(=O)CCl)c(-c3cccc(Oc4ccccc4)c3)c(=O)[nH]c2c1`, the Ki [1] is reported as 427 nM and the IC50 [2] is reported as 63000 nM.

`O=c1[nH]c2cc(Cl)ccc2c(O)c1-c1cccc(Oc2ccccc2)c1` gave a Ki [1] of 14 nM and an IC50 [2] of 18 nM.

In the case of `O=c1[nH]c2cc(Cl)ccc2c(O)c1-c1cccc(NCCS(=O)(=O)F)c1`, the Ki [1] is reported as 24 nM and the IC50 [2] is reported as 335 nM.

For `O=c1[nH]c2cc(Cl)ccc2c(O)c1-c1cccc(Oc2ccccc2NCCS(=O)(=O)F)c1`, the Ki [1] was 26.8 nM and the IC50 [2] was 32 nM.

`O=c1[nH]c2cc(N=C=S)ccc2c(O)c1-c1cccc(Oc2ccccc2)c1` showed a Ki [1] of 64.3 nM and an IC50 [2] of 24000 nM.

Reference: ChEMBL document CHEMBL1132451, “Evaluation and biological properties of reactive ligands for the mapping of the glycine site on the N-methyl-D-aspartate (NMDA) receptor” (J Med Chem, 1999)
